Columns and labels:
Assay type in all cases: functional
[1] = test system: MDA-MB-435; test: Growth inhibition of human MDA-MB-435 cells after 48 hrs by sulforhodamine B assay; conditions: MDA-MB-435, 48 h
[2] = test system: HT-29; test: Growth inhibition of human HT-29 cells after 48 hrs by sulforhodamine B assay; conditions: HT-29, 48 h
[3] = test system: K562; test: Growth inhibition of human K562 cells after 48 hrs by sulforhodamine B assay; conditions: K562, 48 h
[4] = test system: TK-10; test: Growth inhibition of human TK10 cells after 48 hrs by sulforhodamine B assay; conditions: TK-10, 48 h
[5] = test system: SW-620; test: Growth inhibition of human SW620 cells after 48 hrs by sulforhodamine B assay; conditions: SW-620, 48 h
[6] = test system: M14; test: Growth inhibition of human M14 cells after 48 hrs by sulforhodamine B assay; conditions: M14, 48 h
[7] = test system: BT-549; test: Growth inhibition of human BT549 cells after 48 hrs by sulforhodamine B assay; conditions: BT-549, 48 h
[8] = test system: ACHN; test: Growth inhibition of human ACHN cells after 48 hrs by sulforhodamine B assay
[9] = test system: NCI-H522; test: Growth inhibition of human NCI-H522 cells after 48 hrs by sulforhodamine B assay; conditions: NCI-H522, 48 h
[10] = test system: UACC-257; test: Growth inhibition of human UACC257 cells after 48 hrs by sulforhodamine B assay; conditions: UACC-257, 48 h
[11] = test system: NCI/ADR-RES; test: Growth inhibition of human NCI/ADR-RES cells after 48 hrs by sulforhodamine B assay
[12] = test system: OVCAR-3; test: Growth inhibition of human OVCAR3 cells after 48 hrs by sulforhodamine B assay; conditions: OVCAR-3, 48 h
[13] = test system: UO-31; test: Growth inhibition of human UO31 cells after 48 hrs by sulforhodamine B assay; conditions: UO-31, 48 h
[14] = test system: SK-MEL-2; test: Growth inhibition of human SK-MEL-2 cells after 48 hrs by sulforhodamine B assay; conditions: SK-MEL-2, 48 h
[15] = test system: SK-MEL-28; test: Growth inhibition of human SK-MEL-28 cells after 48 hrs by sulforhodamine B assay; conditions: SK-MEL-28, 48 h
[16] = test system: A498; test: Growth inhibition of human A498 cells after 48 hrs by sulforhodamine B assay; conditions: A498, 48 h
[17] = test system: LOX IMVI; test: Growth inhibition of human LOXIMVI cells after 48 hrs by sulforhodamine B assay
[18] = test system: OVCAR-4; test: Growth inhibition of human OVCAR4 cells after 48 hrs by sulforhodamine B assay; conditions: OVCAR-4, 48 h
[19] = test system: EKVX; test: Growth inhibition of human EKVX cells after 48 hrs by sulforhodamine B assay
[20] = test system: HCC 2998; test: Growth inhibition of human HCC2998 cells after 48 hrs by sulforhodamine B assay; conditions: HCC 2998, 48 h
[21] = test system: RPMI-8226; test: Growth inhibition of human RPMI8226 cells after 48 hrs by sulforhodamine B assay; conditions: RPMI-8226, 48 h
[22] = test system: NCI-H226; test: Growth inhibition of human NCI-H226 cells after 48 hrs by sulforhodamine B assay; conditions: NCI-H226, 48 h
[23] = test system: HCT-116; test: Growth inhibition of human HCT116 cells after 48 hrs by sulforhodamine B assay; conditions: HCT-116, 48 h
[24] = test system: SF-268; test: Growth inhibition of human SF268 cells after 48 hrs by sulforhodamine B assay; conditions: SF-268, 48 h
[25] = test system: MDA-MB-468; test: Growth inhibition of human MDA-MB-468 cells after 48 hrs by sulforhodamine B assay; conditions: MDA-MB-468, 48 h
[26] = Growth inhibition of human Hs 578T cells after 48 hrs by sulforhodamine B assay
[27] = test system: SF-539; test: Growth inhibition of human SF539 cells after 48 hrs by sulforhodamine B assay; conditions: SF-539, 48 h
[28] = test system: CAKI-1; test: Growth inhibition of human Caki1 cells after 48 hrs by sulforhodamine B assay; conditions: CAKI-1, 48 h
[29] = test system: MOLT-4; test: Growth inhibition of human MOLT4 cells after 48 hrs by sulforhodamine B assay; conditions: MOLT-4, 48 h
[30] = test system: COLO 205; test: Growth inhibition of human COLO205 cells after 48 hrs by sulforhodamine B assay; conditions: COLO 205, 48 h
[31] = test system: U-251; test: Growth inhibition of human U251 cells after 48 hrs by sulforhodamine B assay; conditions: U-251, 48 h
[32] = test system: HL-60(TB); test: Growth inhibition of human HL-60(TB) cells after 48 hrs by sulforhodamine B assay; conditions: HL-60, 48 h
Procedure, shortened: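 Run in the NCI 60 cell-line screen as the full 5-dose assay that follows initial single-dose testing; GI50 is read from the dose series.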

[33] = read-out: pLC50 (the source's name) (converted)

COc1cc(/C=C/c2cc(O)c3c(c2)C[C@@H]2C(C)(C)[C@H](O)CC[C@@]2(C)O3)cc(O)c1C/C=C(\C)CCC=C(C)C
GI50 [1]: 0.794 µM | LC50 [1]: 34.7 µM | TGI ([1]; read-out: pTGI (converted)): 5.01 µM | GI50 [2]: 1.23 µM | LC50 (concentration killing 50% of cells) [2]: 27.5 µM | TGI ([2]; read-out: pTGI (converted)): 4.9 µM | GI50 [3]: 0.263 µM | LC50 [3]: 100 µM | TGI ([3]; read-out: pTGI (converted)): 6.92 µM | GI50 [4]: 2.19 µM | LC50 [4]: 41.7 µM | TGI ([4]; read-out: pTGI (converted)): 8.91 µM | GI50 [5]: 0.331 µM | LC50 [5]: 5.13 µM | TGI ([5]; read-out: pTGI (converted)): 1.58 µM | GI50 [6]: 1.1 µM | LC50 [6]: 18.6 µM | TGI ([6]; read-out: pTGI (converted)): 3.47 µM | GI50 [7]: 0.275 µM | LC50 [7]: 69.2 µM | TGI ([7]; read-out: pTGI (converted)): 12 µM | GI50 [8]: 1.78 µM | LC50 [8]: 36.3 µM | TGI ([8]; read-out: pTGI (converted)): 12 µM | GI50 [9]: 1.91 µM | LC50 [9]: 52.5 µM | TGI ([9]; read-out: pTGI (converted)): 11 µM | GI50 [10]: 7.59 µM | LC50 [10]: 61.7 µM | TGI ([10]; read-out: pTGI (converted)): 23.4 µM | GI50 [11]: 2.57 µM | LC50 [11]: 58.9 µM | TGI ([11]; read-out: pTGI (converted)): 10.2 µM | GI50 [12]: 1.45 µM | LC50 [12]: 15.5 µM | TGI ([12]; read-out: pTGI (converted)): 4.07 µM | GI50 [13]: 0.178 µM | LC50 [13]: 37.2 µM | TGI ([13]; read-out: pTGI (converted)): 11.5 µM | GI50 [14]: 6.92 µM | LC50 [14]: 56.2 µM | TGI ([14]; read-out: pTGI (converted)): 22.4 µM | GI50 [15]: 1 µM | CC50 [15, 33]: 7.94 µM | TGI ([15]; read-out: pTGI (converted)): 2.75 µM | GI50 [16]: 0.117 µM | LC50 [16]: 12 µM | TGI ([16]; read-out: pTGI (converted)): 2.45 µM | GI50 [17]: 0.525 µM | LC50 [17]: 4.68 µM | TGI ([17]; read-out: pTGI (converted)): 1.91 µM | GI50 [18]: 2.63 µM | LC50 [18]: 63.1 µM | TGI ([18]; read-out: pTGI (converted)): 19.1 µM | GI50 [19]: 0.977 µM | LC50 (50% lethal concentration) [19]: 36.3 µM | TGI ([19]; read-out: pTGI (converted)): 10.2 µM | GI50 [20]: 0.851 µM | LC50 [20]: 9.33 µM | TGI ([20]; read-out: pTGI (converted)): 2.95 µM | GI50 [21]: 0.0105 µM | LC50 [21]: 100 µM | TGI ([21]; read-out: pTGI (converted)): 0.347 µM | GI50 [22]: 5.89 µM | LC50 [22]: 55 µM | TGI ([22]; read-out: pTGI (converted)): 21.4 µM | GI50 [23]: 0.603 µM | LC50 [23]: 6.31 µM | TGI ([23]; read-out: pTGI (converted)): 2.34 µM | GI50 [24]: 1.35 µM | LC50 [24]: 42.7 µM | TGI ([24]; read-out: pTGI (converted)): 5.13 µM | GI50 [25]: 1.1 µM | LC50 [25]: 9.12 µM | TGI ([25]; read-out: pTGI (converted)): 3.16 µM | GI50 [26]: 0.0372 µM | CC50 [26, 33]: 26.9 µM | TGI ([26]; read-out: pTGI (converted)): 0.776 µM | GI50 [27]: 0.0525 µM | LC50 [27]: 6.92 µM | TGI ([27]; read-out: pTGI (converted)): 1.66 µM | GI50 [28]: 1.7 µM | LC50 [28]: 38.9 µM | TGI ([28]; read-out: pTGI (converted)): 6.76 µM | GI50 [29]: 0.0339 µM | LC50 [29]: 100 µM | TGI ([29]; read-out: pTGI (converted)): 0.245 µM | GI50 [30]: 0.575 µM | LC50 [30]: 7.24 µM | TGI ([30]; read-out: pTGI (converted)): 2.24 µM | GI50 [31]: 0.0759 µM | LC50 [31]: 10.7 µM | TGI ([31]; read-out: pTGI (converted)): 2.63 µM | GI50 [32]: 0.0468 µM | CC50 [32, 33]: 37.2 µM | TGI ([32]; read-out: pTGI (converted)): 1.45 µM
